Assay results collected from several papers.
Each line is one published result; the experiments were not run side by side.
Cruzipain: Cruzipain (Trypanosoma cruzi, UniProt P25779)
SLCO1B1: Solute carrier organic anion transporter family member 1B1 (SLCO1B1, Homo sapiens, UniProt Q9Y6L6)
LNPEP: Leucyl-cystinyl aminopeptidase (LNPEP, Homo sapiens, UniProt Q9UIQ6)
JAK1: Tyrosine-protein kinase JAK1 (JAK1, Homo sapiens, UniProt P23458)
CYP3A4: Cytochrome P450 3A4 (CYP3A4, Homo sapiens, UniProt P08684)
MMP13: Collagenase 3 (MMP13, Homo sapiens, UniProt P45452)
DSTYK: Dual serine/threonine and tyrosine protein kinase (DSTYK, Homo sapiens, UniProt Q6XUX3)
PBRM1 bromodomain: Protein polybromo-1, bromodomain (PBRM1, Homo sapiens, UniProt Q86U86)

| Structure (SMILES) | target | test | test system | conditions | IC50 |
| --- | --- | --- | --- | --- | --- |
| C=CCOc1cccc2c1-c1c(c3c(n1C(C)C)CCCC3=O)C2=O | Casein kinase II subunit alpha' (CSNK2A2, Homo sapiens, UniProt P19784, C336S) | enzyme activity, inhibitor | – | – | 273 nM |
| CC/C=C\C/C=C\C/C=C\C/C=C\C/C=C\CCCC(=O)O | Polynucleotide kinase (pseT, Enterobacteria phage T4, UniProt P06855) | enzyme activity, inhibitor | – | – | > 100000 nM |
| O=C(COc1ccccc1Br)NCCc1nc2ccccc2[nH]1 | Cruzipain | enzyme activity, inhibitor | – | – | 400 nM |
| Oc1ccc(/C=C/c2cc(O)cc(O)c2)cc1 | SLCO1B1 | transporter uptake, inhibitor, fluorescence | CHO | 30 min, pH 7.4 | 11200 nM |
| O=S(=O)(Nc1cccc(-c2nnn[nH]2)c1)c1scc2ccccc12 | LNPEP | enzyme activity, inhibitor, fluorescence | – | – | 10900 nM |
| O=C1Nc2ccccc2C1=O | Aldehyde dehydrogenase, mitochondrial (ALDH2, Homo sapiens, UniProt P05091) | enzyme activity, inhibitor, absorbance | – | – | > 160000 nM |
| CC(C)C[C@H](NC(=O)[C@H]1O[C@@H]1C(=O)O)C(=O)NCCCCN=C(N)N | Papain (Carica papaya, UniProt P00784) | enzyme activity, inhibitor | – | – | 0.15 nM |
| CO[C@H]1/C=C/O[C@@]2(C)Oc3c(C)c(O)c4c(O)c(c(/C=N/N5CCN(C)CC5)c(O)c4c3C2=O)NC(=O)/C(C)=C\C=C\[C@H](C)[C@H](O)[C@@H](C)[C@@H](O)[C@@H](C)[C@H](OC(C)=O)[C@@H]1C | SLCO1B1 | transporter uptake, inhibitor, fluorescence | CHO | 30 min, pH 7.4 | 1300 nM |
| CCC1CN(C(=O)NCC(F)(F)F)CC1NCc1ccc(C)nc1-c1cnc2[nH]ccc2c1 (stereo not shown) | JAK1 | enzyme activity, inhibitor, ADP detection | – | – | 500 nM |
| O=S(=O)(Nc1cccc(-c2nnn[nH]2)c1)c1c(F)cc(Br)cc1F | LNPEP | enzyme activity, inhibitor, fluorescence | – | – | 7500 nM |
| Fc1ccc(Nc2c(-c3ccccn3)nc3ccc(C4CC4)cn23)cc1 | CYP3A4 | enzyme activity, inhibitor | – | – | 1600 nM |
| NC(=O)c1ccc[n+]([C@@H]2O[C@H](COP(=O)([O-])OP(=O)(O)OC[C@H]3O[C@@H](n4cnc5c(N)ncnc54)[C@H](O)[C@@H]3O)[C@@H](O)[C@H]2O)c1 | Protein mono-ADP-ribosyltransferase PARP8 (Homo sapiens, UniProt Q8N3A8) | enzyme activity, inhibitor | – | – | 377000 nM |
| Cc1ncc([N+](=O)[O-])n1CCO | SLCO1B1 | transporter uptake, inhibitor, fluorescence | CHO | 30 min, pH 7.4 | > 100000 nM |
| CC[C@@H](C(=O)Nc1ccc(C(N)=O)c(F)c1)n1cc(OC)c(-c2cc(Cl)ccc2-n2cc(C(F)(F)F)nn2)cc1=O | Coagulation factor XII (F12, Homo sapiens, UniProt P00748) | enzyme activity, inhibitor | – | – | > 2000 nM |
| Clc1ccc2[nH]c3c(NCCCN4CCOCC4)ncnc3c2c1 | Cruzipain | enzyme activity, inhibitor | – | – | 13000 nM |
| Cc1ccc(S(=O)(=O)Nc2cccc(-c3nnn[nH]3)c2)cc1C(F)(F)F | LNPEP | enzyme activity, inhibitor, fluorescence | – | – | 2300 nM |
| Cc1cc(N2CCc3c(c(C)nn3CC34CCC(NC(=O)[C@@H]5COCCN5)(CC3)CC4)C2)c2cnn(C)c2n1 | Toll-like receptor 7 (TLR7, Homo sapiens, UniProt Q9NYK1) | IL-6 release, inhibitor | – | – | 0.7 nM |
| C[C@]12CC[C@@H]3c4ccc(OS(=O)(=O)O)cc4CC[C@H]3[C@@H]1CCC2=O | SLCO1B1 | transporter uptake, inhibitor, fluorescence | CHO | 30 min, pH 7.4 | 60 nM |
| c1ccc(/C(=N\Nc2nc3ccccc3s2)c2ccccn2)cc1 | E3 ubiquitin-protein ligase Mdm2 (MDM2, Homo sapiens, UniProt Q00987) | protein-protein interaction, inhibitor | – | – | 13000 nM |
| O=C(CNC(=O)c1ccccc1)OC(C(=O)Nc1cc(C(F)(F)F)ccc1Cl)c1ccccc1 (stereo not shown) | Cruzipain | enzyme activity, inhibitor | – | – | 7000 nM |
| O=S(=O)(Nc1cccc(-c2nnn[nH]2)c1)c1cc2ccccc2s1 | LNPEP | enzyme activity, inhibitor, fluorescence | – | – | 5900 nM |
| O=C(NCCN1CCCC1)c1cc(-c2ccc(CN3CCOCC3)cc2)nc2ccc(F)cc12 | CYP3A4 | enzyme activity, inhibitor | human, liver microsomes | – | > 100000 nM |
| CCNC(=O)c1nc(-c2ccc3[nH]c(-c4nc(C)no4)cc3c2)c(C)[nH]1 | MMP13 | enzyme activity, inhibitor, FRET | – | – | 11 nM |

| Structure (SMILES) | target | test | test system | conditions | IC50 |
| --- | --- | --- | --- | --- | --- |
| CN(C)CC#Cc1ccc2[nH]c3c(c2c1)-c1nc(N)ncc1CCC3 | DSTYK | enzyme activity, inhibitor, radiometric | – | – | > 10000 nM |
| Cn1ccc2ccc(S(=O)(=O)Nc3cccc(-c4nnn[nH]4)c3)cc21 | LNPEP | enzyme activity, inhibitor, fluorescence | – | – | 12700 nM |
| Cc1ncsc1-c1ccc(CNC(=O)[C@@H]2C[C@H](O)CN2C(=O)[C@@H](NC(=O)C2(F)CC2)C(C)(C)C)c(OCCc2ccc(CN3CCN(c4cc(-c5ccccc5O)nnc4N)CC3)cc2)c1 | PBRM1 bromodomain | cell-free assay, TR-FRET | – | – | 1100 nM |
| Nc1ncnc2c1ncn2[C@@H]1O[C@H](CN(CC[C@H](N)C(=O)O)Cc2ccc3ccccc3c2)[C@@H](O)[C@H]1O | Histone-lysine N-methyltransferase NSD2 (NSD2, Homo sapiens, UniProt O96028) | enzyme activity, inhibitor | – | – | > 50000 nM |
| Cn1nc(C(=O)NCc2ccc(C(=O)O)cc2)cc1-c1ccc2[nH]c(-c3cccnc3)cc2c1 | MMP13 | enzyme activity, inhibitor, FRET | – | – | 5.8 nM |
| CCC1CN(C(=O)NCC(F)(F)F)CC1c1nc(N)nc2[nH]ccc12 (stereo not shown) | JAK1 | enzyme activity, inhibitor, ADP detection | – | – | 9600 nM |
| Cc1ncsc1-c1ccc(CNC(=O)[C@@H]2C[C@@H](O)CN2C(=O)[C@@H](NC(=O)C2(F)CC2)C(C)(C)C)c(OCCOc2ccc(CN3CCN(c4cc(-c5ccccc5O)nnc4N)CC3)cc2)c1 | PBRM1 bromodomain | cell-free assay, TR-FRET | – | – | 504 nM |
| N[C@@H](CC(=O)N1CCN(C(c2ccc(F)cc2)c2ccc(F)cc2)CC1)C(=O)N1Cc2ccccc2C1 | Lysosomal Pro-X carboxypeptidase (PRCP, Homo sapiens, UniProt P42785) | enzyme activity, inhibitor | – | – | 8430 nM |
| Nc1nc(N)c2nc(CNc3ccc(C(=O)NCCc4ccccc4)cc3)cnc2n1 | CYP3A4 | enzyme activity, inhibitor, luciferase | – | – | 11200 nM |
| CCn1ncc2c1-c1cnc(N)c(c1)O[C@H](C)c1cc(F)ccc1-c1nn(C)nc1C2 | DSTYK | enzyme activity, inhibitor, radiometric | – | – | 583 nM |
| Cn1nc(C(=O)NCc2ccc(C(=O)O)cc2)cc1-c1ccc2[nH]c(-c3cncnc3)cc2c1 | MMP13 | enzyme activity, inhibitor, FRET | – | – | 6.8 nM |
| CCOc1ccc(C[C@@H](N)C(=O)N[C@@H](Cc2ccccc2)C(=O)NC2CCN(C(=N)N)CC2)cc1 | Coagulation factor XII, trypsin-like site (F12, Homo sapiens, UniProt P00748) | enzyme activity, inhibitor, fluorescence | – | – | > 10000 nM |
| O=S(=O)(Nc1cccc(-c2nnn[nH]2)c1)c1ccc(F)c(F)c1 | LNPEP | enzyme activity, inhibitor, fluorescence | – | – | 12100 nM |
| CC(C)[C@H](CO)Nc1nc(Nc2cccc(Cl)c2)c2ncn(C(C)C)c2n1 | Serine/threonine-protein kinase PAK 4 (PAK4, Homo sapiens, UniProt O96013) | enzyme activity, inhibitor | – | lysate | > 10000 nM |
| CCn1c(-c2nc3ccc(C(=O)N4CCCC(N)C4)cc3n2C)cc2ccccc21 (stereo not shown) | Muscarinic acetylcholine receptor M1 (CHRM1, Homo sapiens, UniProt P11229) | calcium signal, antagonist, fluorescence | – | – | > 15800 nM |
| O=S(=O)(Nc1cccc(-c2nnn[nH]2)c1)c1ccc(Cl)c(Cl)c1Cl | LNPEP | enzyme activity, inhibitor, fluorescence | – | – | 1200 nM |
| Cc1noc(-c2cc3cc(-c4nc(C(=O)NCc5cccnc5)[nH]c4C)ccc3[nH]2)n1 | MMP13 | enzyme activity, inhibitor, FRET | – | – | 0.64 nM |
| Cc1cc(S(=O)(=O)Nc2cccc(-c3nnn[nH]3)c2)ccc1C(F)(F)F | LNPEP | enzyme activity, inhibitor, fluorescence | – | – | 2300 nM |
| O=C(O)c1cccnc1Nc1cccc(C(F)(F)F)c1 | SLCO1B1 | transporter uptake, inhibitor, fluorescence | CHO | 30 min, pH 7.4 | 3700 nM |
| Cc1noc(-c2cc3cc(-c4nc(C(=O)NCc5ccccn5)[nH]c4C)ccc3[nH]2)n1 | MMP13 | enzyme activity, inhibitor, FRET | – | – | 3.1 nM |
| CCCC[C@H](NC(=O)[C@H](C)c1c(C)[nH]c2ccc(O)cc12)c1ncc(-c2cc3ccccc3nc2OC)[nH]1 | Histone deacetylase 11 (HDAC11, Homo sapiens, UniProt Q96DB2) | enzyme activity, inhibitor | – | – | 100 nM |
| Cc1noc(-c2cc3cc(-c4cc(C(=O)NCc5ccc(C(=O)O)cc5)nn4C)ccc3[nH]2)n1 | MMP13 | enzyme activity, inhibitor, FRET | – | – | 0.21 nM |
| O=c1ccc2c(OCCCCOc3ccccc3)c3ccoc3c(O)c2o1 | Potassium voltage-gated channel subfamily A member 3 (Kcna3, Mus musculus, UniProt P16390) | ion current, inhibitor, patch clamp | – | – | 159 nM |
